LEDGF integ inh: blockers of LEDGF/p75-dependent integrase strand transfer – biochemical, TR-FRET, high throughput, primary screen; HIV-1 integrase (with human LEDGF/p75); inhibition, % at 3.7 µM; 0.64% of 370,000 active; TR-FRET IN-LEDGF/p75 DNA integration, Eu/Cy5; AID 743269, 2014;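 active = inhibition above the screen-wide mean plus 3 SD, cut at about 13% in these data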;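 also: signal is the Cy5 over europium emission ratio at 671 and 618 nm; 0% = plate median of compound wells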
NSD2 inh: NSD2 histone methyltransferase inhibitors, primary screen, biochemical, AlphaScreen, single concentration, set 2; Histone-lysine N-methyltransferase NSD2 (Homo sapiens), O96028; NSD2 peptide methylation, 120 min; inhibition, % at 12.5 µM; 0.54% of 310,000 active; AID 743445, 2014; in the data active = inhibition above about 50%
MBD2 DNA inh: inhibitors of MBD2 binding to methylated DNA, primary screen, biochemical, TR-FRET, DNA-binding domain, human. Methyl-CpG-binding domain protein 2 (Homo sapiens), Q9UBB5. MBD2 binding to methylated oligonucleotide. inhibition, % at 4.4 µM. 0.31% of 370,000 active; in the data active = inhibition above about 13%
UHRF1 binding: UHRF1 methylated DNA binding inhibitors, primary screen, counter-screen for MBD2 inhibitor project, biochemical, TR-FRET, human UHRF1, single concentration; E3 ubiquitin-protein ligase UHRF1 (Homo sapiens), Q96T88; UHRF1 binding to methylated oligo; inhibition, % at 4.4 µM; 0.75% of 370,000 active; in the data active = inhibition above about 21%;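 also: UHRF1 SRA domain binding a hemimethylated CpG hairpin DNA probe; 0% = median of test compound wells and 100% = reference inhibitor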
CASP6 VEID inh: human caspase-6 inhibitors, primary screen, biochemical, VEID-R110 fluorescence, single point, set 2. P55212. purified caspase-6, Z-VEID-R110 cleavage fluorescence. inhibition, % at 12.5 µM. 0.53% of 350,000 active. AID 686996, 2013;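 active = mean inhibition across replicates at least about 35%, with every replicate also reaching that limit, limit read from the data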;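 also: 0% = median of neutral control wells and 100% = no fluorescence left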
Target sequence (P55212 24-179 limits assumed): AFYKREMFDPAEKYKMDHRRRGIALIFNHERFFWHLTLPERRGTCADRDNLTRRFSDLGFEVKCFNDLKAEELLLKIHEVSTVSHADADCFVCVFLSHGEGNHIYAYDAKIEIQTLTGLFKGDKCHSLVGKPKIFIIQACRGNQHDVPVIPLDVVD
Target sequence (P55212 194-293 limits assumed): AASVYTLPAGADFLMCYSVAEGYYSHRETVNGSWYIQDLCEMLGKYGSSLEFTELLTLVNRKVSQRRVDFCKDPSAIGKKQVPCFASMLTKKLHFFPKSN
TDP2 inh: human TDP2 enzyme inhibitors, primary screen, biochemical, epi absorbance, recombinant enzyme; Tyrosyl-DNA phosphodiesterase 2 (Homo sapiens), O95551; T5PNP hydrolysis, p-nitrophenol absorbance 415 nm; inhibition, % at 12.8 µM; 0.34% of 370,000 active; AID 720702, 2013;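 active = inhibition above the mean of all tested compounds plus 3 SD, set per campaign, cut at about 25% in these data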;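 also: 0% = DMSO with enzyme and 100% = buffer with substrate but no TDP2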
Target sequence (O95551 whole entry, looked up): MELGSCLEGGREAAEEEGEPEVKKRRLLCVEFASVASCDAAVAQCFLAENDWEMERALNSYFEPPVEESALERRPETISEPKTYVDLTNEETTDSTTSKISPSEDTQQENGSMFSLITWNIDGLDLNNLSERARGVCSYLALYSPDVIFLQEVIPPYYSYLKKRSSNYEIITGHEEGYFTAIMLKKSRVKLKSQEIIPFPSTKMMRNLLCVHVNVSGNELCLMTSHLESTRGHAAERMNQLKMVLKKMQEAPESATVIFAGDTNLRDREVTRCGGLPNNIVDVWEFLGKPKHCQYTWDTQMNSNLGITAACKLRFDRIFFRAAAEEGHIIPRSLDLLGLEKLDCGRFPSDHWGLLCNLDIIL
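Test system: Human TDP2 enzyme | Reagent: 5 mM T5PNP | Compound dosing: 12.8 µM single point, 1% DMSO | Incubation: Enzyme reaction with compound for 2 h at 37 °C | Technique: p-Nitrophenol epi absorbance | Read-out: % inhibition relative to enzyme-containing and enzyme-free wells | Benchmarks: High control without enzyme, low control DMSO plus TDP2 | Replicates: Singlicate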
* = called active by the depositor; nt = no result shown. Compounds with a hit are over-represented: about 1.9% of the library has one in this group of screens.

SMILES	LEDGF integ inh	NSD2 inh	MBD2 DNA inh	UHRF1 binding	CASP6 VEID inh	TDP2 inh
Cc1cccc(NC(=O)COC(=O)CNC(=O)C2CCCCC2)c1	0	33	0	-5	nt	-4
Cc1noc(C)c1NC(=O)N(C)C[C@@H]1OCCCC[C@H](C)Oc2ccc(NC(=O)Cc3ccccc3)cc2C(=O)N([C@H](C)CO)C[C@@H]1C	nt	nt	nt	nt	-1	nt
Cc1ccc(Cl)cc1NC(=S)N(Cc1ccccc1)Cc1cccnc1	-7	2	9	25*	1	-10
CC(C)C[C@H]1COc2cc(NCCO)ccc2S(=O)(=O)N1	2	nt	0	1	-1	-9
C[C@@H]1CN([C@@H](C)CO)C(=O)c2cccc(N(C)C)c2O[C@H]1CN(C)Cc1ccc(C(=O)O)cc1	nt	nt	nt	nt	0	nt
C[C@H]1COc2cc(N3CCCCC3)ccc2S(=O)(=O)N1	4	nt	-3	5	1	6
C[C@H]1CN([C@@H](C)CO)S(=O)(=O)c2ccc(-c3cccc(C#N)c3)cc2O[C@@H]1CN(C)C	nt	nt	nt	nt	2	nt
Cc1cc(C(=O)OCC(=O)N2CCC(C)CC2)c2ccccc2n1	35*	2	-2	2	4	-4
CC1CCCC(NC(=O)COC(=O)c2ccc(S(=O)(=O)N3CCOCC3)cc2)C1C (stereo not drawn)	-2	2	12	21*	0	-3
O=C(O)c1ccc(-c2ccc(/C=c3/sc4nc5ccccc5n4c3=O)o2)cc1Cl	8	nt	8	40*	58*	17
Cc1nn(-c2ccccc2)c2nc(-c3ccco3)cc(C(=O)O)c12	16*	24	5	14	nt	9
CO[C@H]1CN(C)C(=O)c2cc(NS(=O)(=O)c3ccccc3)ccc2OC[C@H](C)N(Cc2ccccn2)C[C@H]1C	nt	nt	nt	nt	3	nt
CC(NC(=O)C=Cc1ccco1)C(=O)NC(Cc1ccccc1)C(N)=O (stereo not drawn)	2	6	0	3	46*	1
C[C@@H]1CN([C@@H](C)CO)S(=O)(=O)c2ccc(-c3ccncc3)cc2O[C@@H]1CN(C)S(=O)(=O)c1ccccc1F	nt	nt	nt	nt	-1	nt
C[C@H]1CN([C@@H](C)CO)C(=O)c2cc(C#CCC3CCCC3)cnc2O[C@@H]1CN(C)C(=O)CC1CC1	3	nt	5	22*	7	2
CCN(CC)CCNC(=S)Nc1ccc2nc(N3CCN(C)CC3)cc(C)c2c1	-4	nt	3	4	-52	4
Cc1ccc(S(=O)(=O)N2CC[C@@H]3[C@H]2c2cc(C4=CCCCC4)ccc2N(C)[C@H]3CO)cc1	nt	nt	nt	nt	-1	nt
CCCCC(=O)NNC(=O)CC(=O)Nc1ccccc1C(=O)O	-3	-2	0	2	0	15
O=C(O)/C=C/c1ccc([N+](=O)[O-])o1	12	41	3	12	61*	6
O=C(C[C@@H]1CC[C@H]2[C@@H](COC[C@H](O)CN2C(=O)C2CC2)O1)NCc1ccncc1	nt	nt	nt	nt	1	nt
COc1ccc(S(=O)(=O)N(C)C[C@H]2OCCCC[C@@H](C)Oc3ccc(N(C)C)cc3C(=O)N([C@@H](C)CO)C[C@@H]2C)cc1	nt	nt	nt	nt	0	nt
CC(NC(=O)C1C2C=CC(C2)C1C(=O)O)c1ccccc1 (stereo not drawn)	2	-4	4	0	nt	-7
COC(=O)C1=COC(OC2OC(CO)C(O)C(O)C2O)C2C(C)CC(=O)C12 (stereo not drawn)	0	nt	-7	7	35*	-4
C=CCN(c1ccc(C(=O)NCCN2CCOCC2)cc1)S(C)(=O)=O	3	1	-2	29*	2	4
O=[N+]([O-])c1cccc(C=Nc2cccc3ccccc23)c1O	-4	1	-11	-7	0	2
SMILES	LEDGF integ inh	NSD2 inh	MBD2 DNA inh	UHRF1 binding	CASP6 VEID inh	TDP2 inh
COCC(=O)N1[C@H](CO)[C@H]2c3ccccc3N(C(=O)c3ccccc3F)C[C@H]21	nt	nt	nt	nt	1	nt
O=C(Cc1cccc([N+](=O)[O-])c1)Nc1cccc(C(=O)N2CCOCC2)c1	1	nt	2	7	-3	10
O=C(C[C@H]1CC[C@H]2[C@@H](COC[C@@H](O)CN2C(=O)c2ccc(F)cc2)O1)N1CCOCC1	nt	nt	nt	nt	0	nt
COc1c2c(cc3ccc(=O)oc13)CCO2	4	-1	-5	49*	-2	12
c1ccc(CN2CCN(c3nc(-c4ccccc4)nc4ccccc34)CC2)cc1	-1	nt	7	21*	nt	-1
C#CCOCCOCCOCCNc1nc(N2CCN(C(=O)[C@H](CCC(=O)O)n3cc([C@@H](N)CCCCN)nn3)CC2)nc(N2CCN(C(=O)[C@H](CCC(=O)O)n3cc([C@@H](N)CCCCN)nn3)CC2)n1	1	nt	-1	2	-87	-11
CCc1nnc(NC(=O)Cc2c[nH]c3ccccc23)s1	-2	1	0	4	-1	11
CC(=O)Nc1ccccc1OCC(=O)NC(C)c1ccccc1 (stereo not drawn)	-1	-3	2	22*	0	5
COc1cccc(C(=O)OC(C)C(=O)NCC2CCCCC2)c1 (stereo not drawn)	3	-2	8	4	36*	-2
COc1ccccc1NS(=O)(=O)c1cccc(NC(=O)c2sc3ccccc3c2Cl)c1	-2	-1	-1	26*	1	1
COC(=O)C1=COC(OC2OC(CO)C(O)C(O)C2O)C2C1C=CC2(O)CO (stereo not drawn)	10	nt	2	21	48*	5
CC(=NNC(=S)Nc1ccc(C)cc1)c1ccccn1	-6	21	0	-11	40*	2
CN1CCN(c2nc3c(c(=O)n(C)c(=O)n3C)n2Cc2ccccc2F)CC1	-4	14	1	60*	-1	0
COc1cc(/C=C(\C(=O)O)c2ccc(S(=O)(=O)N3CCCC3)s2)ccc1OCCC(C)C	-2	8	5	4	45*	-1
Cn1c(=O)c2c(nc(CN3CCC(C(N)=O)CC3)n2Cc2c(Cl)cccc2Cl)n(C)c1=O	4	-7	6	2	nt	-4
CC(=O)N1c2ccc(S(=O)(=O)N(C)CC(=O)NCc3ccc(C)cc3)cc2CC1C (stereo not drawn)	2	-9	-2	0	72*	5
COCCCNC(=O)c1cccn2c(=O)c3cc4ccccc4cc3nc12	4	85*	-5	-6	3	10
COc1ccc(NC(=O)N(C)C[C@H]2Oc3ncc(-c4cccnc4)cc3C(=O)N([C@H](C)CO)C[C@H]2C)cc1	nt	nt	nt	nt	1	nt
Cc1cc(C(=O)NCc2ccco2)c2ccccc2n1	-6	1	5	1	-1	-3
C#CCOCCOCCOCCNc1nc(N2CCN(C(=O)[C@H](CCC(=O)O)n3cc([C@@H](N)CCCCN)nn3)CC2)nc(N2CCN(C(=O)[C@H](CCCCN)n3cc([C@@H](N)CC(N)=O)nn3)CC2)n1	1	nt	-2	48*	-190	10

Screens as filed in PubChem BioAssay.
